Experimental data taken from ChEMBL document CHEMBL1158708, “Cerylimycins [corrected] A and B: antibacterial triterpenes from the new species Tricholoma sp. AU1” (J Nat Prod, 2005).

Legend:
[1] = system: Staphylococcus aureus; test: Antimicrobial activity against Staphylococcus aureus after 18 hrs; type: functional, organism-based
Procedure, shortened: (§1)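 Strains grown on Mueller-Hinton agar, then in Mueller-Hinton broth with CaCl₂/MgCl₂ at 37 °C for 18 h. Serially diluted (K. pneumoniae and P. aeruginosa 10^-6, S. aureus 10^-8, S. pneumoniae 10^-4, as cfu/mL) and equilibrated 30 min at 37 °C. Incubated with samples, shaken at 37 °C and 60% humidity for 18 h. Read at OD650. Streptomycin 50 μg/mL control wells.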

[2] = system: THP-1; test: Cytotoxicity against human THP1 cells after 72 hrs by WST-1 assay; type: cell-based; conditions: THP-1, 72 h
Procedure, shortened: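 THP-1 cells kept in RPMI 1640 with 10% FBS, 2 mM L-glutamine, penicillin/streptomycin and 10 μM 2-mercaptoethanol at 37 °C, 5% CO₂. Seeded at 2.5 × 10⁴ cells/well and exposed to samples at 250 μg/mL final for 72 h. WST-1 added for 1–2 h, absorbance read at 450 nm. Controls were 10 μM camptothecin and 0.1% DMSO.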

[3] = system: Klebsiella pneumoniae; test: Antimicrobial activity against Klebsiella pneumoniae after 18 hrs; type: functional, organism-based; procedure, shortened: as §1
[4] = system: Pseudomonas aeruginosa; test: Antimicrobial activity against Pseudomonas aeruginosa after 18 hrs; type: functional, organism-based; procedure, shortened: as §1
[5] = system: Streptococcus pneumoniae; test: Antimicrobial activity against Streptococcus pneumoniae after 18 hrs; type: functional, organism-based; procedure, shortened: as §1

Row | IC50 [1] | IC50 [3] | IC50 [4] | IC50 [5] | SMILES | IC50 [2]
1 | 12 µM | > 473 µM | > 473 µM | 6 µM | C=C1CC[C@H]2C(C)(C)[C@H](O)CC[C@]2(C)[C@@H]1C[C@@H]1CCC(=C)[C@H](CC/C(C)=C/CO)[C@@]1(C)C(=O)O [TRICHOMYCIN B] | 640 µM
2 | 12 µM | > 500 µM | > 500 µM | 5 µM | C=C1CC[C@H]2C(C)(C)[C@H](O)CC[C@]2(C)[C@@H]1C[C@@H]1CCC(=C)[C@H](CC/C(C)=C/COC=O)[C@@]1(C)C(=O)O [TRICHOMYCIN A] | > 1000 µM
